According to ChEMBL document CHEMBL1121388, “Analgesic narcotic antagonists. 2. 8-Alkymorphinan-6-ones” (J Med Chem, 1980):
Activity calls are given as the source filed them. The calls are words filed in the database; no cut-off is given here.

Key:
Mus musculus [1] = assay: The effective dose was measured by using mouse writhing assay after the compound administered subcutaneously.; assay type: functional; conditions: sc
Method in brief: (§1)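 Analgesia in the mouse writhing test induced by acetic acid, with compound given subcutaneously. Salts were dissolved in distilled H₂O; free bases were dissolved by dropwise 1 N HCl and then diluted.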

Rattus norvegicus [2] = assay: Effective dose was measured by using rat tail flick assay after subcutaneous administration; assay type: functional; conditions: sc
Method in brief: (§2)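 Agonist activity in the rat heat-stimulus tail-flick test. Drug was given subcutaneously and rats were tested 20 min after dosing. Salts were dissolved in distilled H₂O; free bases were dissolved with dropwise 1 N HCl and then diluted. ED₅₀ or inactivity/lethality recorded at the dose indicated.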

Rattus norvegicus [3] = assay: The effective dose was measured by using rat tail flick assay after the compound administered intraperitoneally.; assay type: functional; conditions: ip
Rattus norvegicus [4] = assay: The Effective dose was measured by using rat tail flick assay after the compound administered intraperitoneally at a dose of 25 umol/kg; IA means inactive at the given dose; assay type: functional, organism-based
Mus musculus [5] = assay: The Effective dose was measured by using mouse writhing assay after the compound administered subcutaneously; IA means inactive; assay type: functional, organism-based; method in brief: as §1
Rattus norvegicus [6] = species on record: Rattus norvegicus; assay: Ratio of agonist to that of antagonist activity; assay type: functional
Mus musculus [7] = assay: The Effective dose was measured by using mouse writhing assay after the compound administered subcutaneously at a dose of 22 umol/kg; IA means inactive at the given dose; assay type: functional, organism-based; method in brief: as §1
Mus musculus [8] = assay: The Effective dose was measured by using mouse writhing assay after the compound administered subcutaneously at a dose of 25 umol/kg; IA means inactive at the given dose; assay type: functional, organism-based; method in brief: as §1
Mus musculus [9] = assay: The Effective dose was measured by using mouse writhing assay after the compound administered subcutaneously at a dose of 24 umol/kg; IA means inactive at the given dose; assay type: functional, organism-based; method in brief: as §1
Rattus norvegicus [10] = assay: The %change in weight from day 0 to day 4 after administering the compound at dose of 40 (mg/kg)/day in rat; assay type: functional
Method in brief: (§3)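 Rat physical dependence liability study: drug infused at the stated mg/kg/day for 6 days, with saline-infused controls for 6 days. Body weight was recorded daily and expressed as % change from day 0 on days 1–4. Groups of 4–6 rats; values are means ±.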

Rattus norvegicus [11] = assay: The %change in weight from day 0 to day1 after administering the compound at dose of 40 (mg/kg)/day in rat; assay type: functional; method in brief: as §3
Rattus norvegicus [12] = assay: The %change in weight from day 0 to day 3 after administering the compound at dose of 40 (mg/kg)/day in rat; assay type: functional; method in brief: as §3
Rattus norvegicus [13] = assay: The %change in weight from day 0 to day 2 after administering the compound at dose of 40 (mg/kg)/day in rat; assay type: functional; method in brief: as §3
Mus musculus [14] = assay: The Effective dose was measured by using mouse writhing assay 5 min after the compound administered subcutaneously; assay type: functional; conditions: sc
Mus musculus [15] = assay: The Effective dose was measured by using mouse writhing assay after the compound administered subcutaneously at a dose 27umol/kg; IA means inactive at the given dose; assay type: functional, organism-based; method in brief: as §1
Rattus norvegicus [16] = assay: The Effective dose was measured by using rat tail flick assay after the compound administered subcutaneously at a dose 27umol/kg; IA means inactive at the given dose; assay type: functional, organism-based; method in brief: as §2

Compound	ED50 (Mus musculus [1]) [µmol/kg]	ED50 (Rattus norvegicus [3]) [µmol/kg]	other results
CN1CCC23CC(=O)CC[C@H]2C1Cc1ccc(O)cc13 (stereo not given in full)	0.52	–	ED50 (Rattus norvegicus [2]): 70 µmol/kg
CCC[C@@H]1CC(=O)CC23CCN(C)C(Cc4ccc(O)cc42)[C@@H]13 (stereo not given in full)	1.37	–	ED50 (Rattus norvegicus [2]): 2.46 µmol/kg
C=CCN1CCC23CC(=O)CC(C)[C@H]2C1Cc1ccc(OC)cc13 (stereo not given in full)	3.47	> 24	–
COc1ccc2c(c1)C13CCN(CC4CCC4)C(C2)[C@H]1[C@H](C)CC(=O)C3 (stereo not given in full)	47	–	ED50 (Rattus norvegicus [4]): inactive
C=CCN1CC[C@]23c4c5ccc(O)c4O[C@H]2C(=O)CC[C@@]3(O)[C@H]1C5 [NALOXONE]	–	–	ED50 (Mus musculus [5]): inactive
CC[C@@H]1CC(=O)CC23CCN(CC4CCC4)C(Cc4ccc(O)cc42)[C@@H]13 (stereo not given in full)	> 24	11.6	–
CC(C)=CCN1CC[C@]2(C)c3cc(O)ccc3C[C@H]1[C@H]2C [(+)-PENTAZOCINE]	–	–	Ratio (Rattus norvegicus [6]): 0.36
Oc1ccc2c(c1)[C@@]13CCCC[C@@]1(O)[C@@H](C2)N(CC1CCC1)CC3 [BUTORPHANOL]	0.34	2	Ratio (Rattus norvegicus [6]): 0.17
COc1ccc2c(c1)C13CCN(CC4CCC4)C(C2)[C@@H]1[C@@H](C)CC(=O)C3.Cl (stereo not given in full)	1.38	16.4	Ratio (Rattus norvegicus [6]): 0.08
CCC[C@@H]1CC(=O)CC23CCN(CC4CC4)C(Cc4ccc(OC)cc42)[C@@H]13 (stereo not given in full)	–	6.4	ED50 (Mus musculus [7]): inactive
C[C@H]1[C@H]2Cc3ccc(O)cc3[C@]1(C)CCN2CC1CC1 [CYCLAZOCINE]	0.41	0.81	Ratio (Rattus norvegicus [6]): 0.5
CN1CCC23CC(=O)CC[C@@H]2C1Cc1ccc(O)cc13 (stereo not given in full)	0.75	–	ED50 (Rattus norvegicus [2]): 1.33 µmol/kg
CC[C@@H]1CC(=O)CC23CCN(CC4CC4)C(Cc4ccc(OC)cc42)[C@@H]13 (stereo not given in full)	–	1.64	ED50 (Mus musculus [8]): inactive
COc1ccc2c(c1)C13CCN(C)C(C2)[C@H]1CCC(=O)C3 (stereo not given in full)	5.54	–	ED50 (Rattus norvegicus [2]): > 70 µmol/kg
CC[C@H]1CC(=O)CC23CCN(CC4CC4)C(Cc4ccc(OC)cc42)[C@H]13 (stereo not given in full)	4.4	> 50	–
O=C1CC[C@H]2C3Cc4ccc(O)cc4C2(CCN3CC2CCC2)C1 (stereo not given in full)	0.047	–	ED50 (Rattus norvegicus [4]): inactive
COc1ccc2c(c1)C13CCN(CC4CC4)C(C2)[C@@H]1CCC(=O)C3.Cl (stereo not given in full)	0.66	14.9	Ratio (Rattus norvegicus [6]): 0.04
CCC[C@@H]1CC(=O)CC23CCN(CC4CCC4)C(Cc4ccc(OC)cc42)[C@@H]13 (stereo not given in full)	–	> 24	ED50 (Mus musculus [9]): inactive
C[C@@H]1CC(=O)CC23CCN(C)C(Cc4ccc(O)cc42)[C@@H]13 (stereo not given in full)	1.18	–	ED50 (Rattus norvegicus [2]): 0.93 µmol/kg
C[C@H]1CC(=O)CC23CCN(CC4CCC4)C(Cc4ccc(O)cc42)[C@H]13.Cl (stereo not given in full)	0.29	2.79	Ratio (Rattus norvegicus [6]): 0.1
COc1ccc2c(c1)C13CCN(CC4CC4)C(C2)[C@H]1CCC(=O)C3 (stereo not given in full)	> 25	3.6	–
CCC[C@H]1CC(=O)CC23CCN(C)C(Cc4ccc(OC)cc42)[C@H]13 (stereo not given in full)	15.4	–	ED50 (Rattus norvegicus [2]): > 28 µmol/kg
CCC[C@H]1CC(=O)CC23CCN(CC4CC4)C(Cc4ccc(OC)cc42)[C@H]13 (stereo not given in full)	12.4	–	ED50 (Rattus norvegicus [4]): inactive
C[C@@H]1CC(=O)CC23CCN(CC4CC4)C(Cc4ccc(O)cc42)[C@@H]13 (stereo not given in full)	–	0.89	ED50 (Mus musculus [8]): inactive
CC[C@@H]1CC(=O)CC23CCN(C)C(Cc4ccc(OC)cc42)[C@@H]13 (stereo not given in full)	37	–	ED50 (Rattus norvegicus [2]): > 28 µmol/kg
C=CCN1CC[C@]23c4c5ccc(O)c4O[C@H]2[C@@H](O)C=C[C@H]3[C@H]1C5 [NALORPHINE]	–	–	Ratio (Rattus norvegicus [6]): 1.42

Compound	ED50 (Mus musculus [1]) [µmol/kg]	ED50 (Rattus norvegicus [3]) [µmol/kg]	other results
COc1ccc2c(c1)C13CCN(C)C(C2)[C@@H]1[C@@H](C)CC(=O)C3 (stereo not given in full)	1.34	–	ED50 (Rattus norvegicus [2]): 3.57 µmol/kg
COc1ccc2c3c1O[C@H]1[C@@H](O)C=C[C@H]4[C@@H](C2)N(C)CC[C@@]341 [CODEINE]	10.3	–	ED50 (Rattus norvegicus [2]): 75 µmol/kg
O=C(O)C(O)C(O)C(=O)O.Oc1ccc2c(c1)[C@@]13CCCC[C@@]1(O)[C@@H](C2)N(CC1CCC1)CC3 [BUTORPHANOL TARTRATE]	–	–	Change (Rattus norvegicus [10]): 2.2%; Change (Rattus norvegicus [11]): -6.6%; Change (Rattus norvegicus [12]): 0.9%; Change (Rattus norvegicus [13]): -3.1%
C[C@@H]1CC(=O)CC23CCN(CC4CCC4)C(Cc4ccc(O)cc42)[C@@H]13 (stereo not given in full)	5.98	12.8	–
C=CCN1CCC23CC(=O)CC(C)[C@H]2C1Cc1ccc(O)cc13 (stereo not given in full)	> 25	0.65	–
CCC[C@H]1CC(=O)CC23CCN(CC4CCC4)C(Cc4ccc(O)cc42)[C@H]13 (stereo not given in full)	1.06	7.67	–
CCC[C@@H]1CC(=O)CC23CCN(CC4CCC4)C(Cc4ccc(O)cc42)[C@@H]13 (stereo not given in full)	> 24	4.5	–
O=C1CC[C@@H]2C3Cc4ccc(O)cc4C2(CCN3CC2CCC2)C1 (stereo not given in full)	2.6	13.8	–
CCC[C@@H]1CC(=O)CC23CCN(CC4CC4)C(Cc4ccc(O)cc42)[C@@H]13 (stereo not given in full)	–	3.34	ED50 (Mus musculus [9]): inactive
Cl.O=C1CC[C@@H]2C3Cc4ccc(O)cc4C2(CCN3CC2CC2)C1 (stereo not given in full)	–	2.24	ED50 (Mus musculus [14]): 8.9 µmol/kg; Ratio (Rattus norvegicus [6]): 4
CC[C@@H]1CC(=O)CC23CCN(C)C(Cc4ccc(O)cc42)[C@@H]13 (stereo not given in full)	2.11	–	ED50 (Rattus norvegicus [2]): 2.31 µmol/kg
COc1ccc2c3c1O[C@H]1C(=O)CC[C@H]4[C@@H](C2)N(C)CC[C@]314 [HYDROCODONE]	–	–	ED50 (Rattus norvegicus [2]): 5.2 µmol/kg
CC[C@@H]1CC(=O)CC23CCN(CC4CC4)C(Cc4ccc(O)cc42)[C@@H]13 (stereo not given in full)	–	0.88	ED50 (Mus musculus [8]): inactive
O=C1CC[C@H]2C3Cc4ccc(O)cc4C2(CCN3CC2CC2)C1 (stereo not given in full)	3.28	7.4	Ratio (Rattus norvegicus [6]): 0.44
COc1ccc2c(c1)C13CCN(CC4CCC4)C(C2)[C@@H]1CCC(=O)C3 (stereo not given in full)	0.58	–	ED50 (Rattus norvegicus [4]): inactive
CC[C@H]1CC(=O)CC23CCN(CC4CCC4)C(Cc4ccc(O)cc42)[C@H]13.Cl (stereo not given in full)	–	0.82	ED50 (Mus musculus [14]): 0.54 µmol/kg; Ratio (Rattus norvegicus [6]): 0.65
CC[C@H]1CC(=O)CC23CCN(C)C(Cc4ccc(O)cc42)[C@H]13 (stereo not given in full)	2.29	–	ED50 (Rattus norvegicus [2]): 33 µmol/kg
COc1ccc2c(c1)C13CCN(C)C(C2)[C@@H]1CCC(=O)C3 (stereo not given in full)	1.72	–	ED50 (Rattus norvegicus [2]): 2.32 µmol/kg
CCC[C@H]1CC(=O)CC23CCN(CC4CC4)C(Cc4ccc(O)cc42)[C@H]13 (stereo not given in full)	–	24.3	ED50 (Mus musculus [8]): inactive
CC[C@H]1CC(=O)CC23CCN(C)C(Cc4ccc(OC)cc42)[C@H]13 (stereo not given in full)	3.23	–	ED50 (Rattus norvegicus [2]): 10.6 µmol/kg
C[C@H]1CC(=O)C[C@]23CCN(CC4CC4)[C@H](Cc4ccc(O)cc42)[C@H]13	10.2	1.8	Ratio (Rattus norvegicus [6]): 5.7
CCC[C@H]1CC(=O)CC23CCN(C)C(Cc4ccc(O)cc42)[C@H]13 (stereo not given in full)	–	–	ED50 (Mus musculus [15]): inactive; ED50 (Rattus norvegicus [16]): inactive
COc1ccc2c(c1)C13CCN(CC4CC4)C(C2)[C@H]1[C@H](C)CC(=O)C3 (stereo not given in full)	> 80	9	–
C[C@H]1CC(=O)CC23CCN(C)C(Cc4ccc(O)cc42)[C@H]13 (stereo not given in full)	2.55	–	ED50 (Rattus norvegicus [2]): > 30 µmol/kg
COc1ccc2c(c1)[C@]13CCN(CC4CC4)[C@H](C2)[C@@H]1[C@@H](C)CC(=O)C3	0.71	4.27	Ratio (Rattus norvegicus [6]): 0.17
